According to BindingDB's records for doi:10.1021/jm950797i (Medichem Research, 1996):

What was measured:
[1] = target: T1, Gag-Pol polyprotein [489-587] (Human immunodeficiency virus 1, UniProt P04585); assay: Inhibitory activity against TIBO-resistant HIV-1 RT Nucleic Acid polymerase
T1 construct: 489-587

[2] = target: T1, Gag-Pol polyprotein [489-587]; assay: Inhibitory activity against DNA -dependent DNA polymerase (DDDP) of HIV-1 RT Nucleic Acid polymerase
Method in brief: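 Dimeric (p66/p51) HIV-1 RT in the RT buffer, reacted 1 h at 37 °C. Template was activated calf thymus DNA (final 20 µg/mL), with dATP, dCTP and dGTP each at final 50 µM plus 5 µCi [3H]TTP. Acid-insoluble label was counted by scintillation. Prescreened at 200 µg/mL, then 10 half-log concentrations in duplicate; IC50 read from dose-response curves.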

[3] = target: T1, Gag-Pol polyprotein [489-587]; assay: Inhibitory activity against RNA-dependent DNA polymerase (RDDP) of HIV-1 RT Nucleic Acid polymerase
Method in brief: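 Purified dimeric (p66/p51) HIV-1 RT (0.08 µg) in pH 8.0 Tris-HCl with KCl, MgCl2, DTT, glutathione, EGTA and BSA. Template-primer was 41 µM poly(rA) with 9.5 µM oligo(dT), plus 20 µM TTP and [3H]TTP. Incubated 1 h at 37 °C, stopped at 80 °C, and counted on filters. Prescreened at 200 µg/mL; IC50 taken from 10 half-log doses in duplicate.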

Row | Compound | IC50 [1] | IC50 [2] | IC50 [3]
1 | CCCc1cc(=O)oc2c3c(c4c(c12)OC(C)(C)C=C4)O[C@H](C)[C@@H](C)[C@@H]3O [(10R,11S,12S)-12-Hydroxy-6,6,10,11-tetramethyl-4-propyl-11,12-dihydro-6H,10H-dipyrano[2,3-f;2',3'-h]chromen-2-one] | 10.1 µM | 0.38 µM | 
2 | CCCc1cc(=O)oc2c3c(c4c(c12)OC(C)(C)C=C4)O[C@@H](C)[C@H](C)[C@@H]3O |  | 156 µM | 27.8 µM
3 | CCCc1cc(=O)oc2c3c(c4c(c12)OC(C)(C)C=C4)O[C@@H](C)C(C)[C@@H]3O (stereo partly drawn) [(10S,12S)-12-Hydroxy-6,6,10,11-tetramethyl-4-propyl-11,12-dihydro-6H,10H-dipyrano[2,3-f;2',3'-h]chromen-2-one] | 17.6 µM | 0.7 µM | 0.97 µM
